Measurements collected from several papers.
Each line is one published result; the experiments were not run side by side. Values after ≈ are worked out from the molar mass of the structure shown.
Organism: Enterococcus faecalis
Read-out: microbial growth

C=C(NC(=O)C(=C)NC(=O)c1csc(C2=N[C@@H]3c4csc(n4)[C@H]4NC(=O)c5csc(n5)[C@H]([C@](C)(O)[C@@H](C)O)NC(=O)[C@H]5CSC(=N5)/C(=C/C)NC(=O)[C@H]([C@@H](C)O)NC(=O)c5csc(n5)[C@]3(CC2)NC(=O)[C@H](C)NC(=O)C(=C)NC(=O)[C@H](C)NC(=O)[C@H]([C@@H](C)CC)N[C@@H]2C=Cc3c([C@H](C)O)cc(nc3[C@H]2O)C(=O)O[C@@H]4C)n1)C(N)=O — MIC: 0.12 µg/mL (≈ 0.0721 µM)
CCCCCCCCCCCC(=O)C(F)(F)P(=O)(O)O — MIC (ATCC33186): 100 µg/mL (≈ 318 µM)
CCCCCCCCCCCCCCCC(=O)NS(=O)(=O)Oc1cccc(Cl)c1 — MIC (broth dilution; ATCC33186): 1.6 µg/mL (≈ 3.59 µM)
COc1ccc2cc1Oc1cc(ccc1OC)CCC(N[C@@H]1CCCc3ccccc31)CCCC2 (stereo partly shown) — MIC (broth dilution; ATCC33186): > 100 µg/mL
CCCCCCCCCCCC(=O)CP(=O)(O)O — MIC (ATCC33186): 25 µg/mL (≈ 89.8 µM)
CCCCCCCCCCCCCCCC(=O)NS(=O)(=O)OC — MIC (broth dilution; ATCC33186): 50 µg/mL (≈ 143 µM)
CCCCCCCCCCCCCCCC(=O)C(F)(F)P(=O)(O)O — MIC (ATCC33186): 100 µg/mL (≈ 270 µM)
CN[C@@H]1[C@H](O)[C@H](NC)[C@H]2O[C@@]3(O)C(=O)C[C@@H](C)O[C@H]3O[C@@H]2[C@H]1O — MIC (broth dilution; ATCC33186): 50 µg/mL (≈ 150 µM)
Cc1cc(Cl)ccc1-c1ccc(/C=C2\SC(=S)N(CC(=O)O)C2=O)o1 — MIC (broth dilution; VRE; drug-resistant strain): 1 to 8 µg/mL (≈ 2.54 to 20.3 µM)
CCCCCCCCCCCCCCCC(=O)NS(=O)(=O)OC1CCNCC1 — MIC (broth dilution; ATCC33186): 12.5 µg/mL (≈ 29.9 µM)
